According to paper PMC4140444 (Drug Design, Development and Therapy, 2014):

Tests used:
[1] = Cytotoxicity, MTT assay on normal embryonic lung cells; assay type: cell-based; conditions: human, MRC-5 normal embryonic lung cells
Summary of the method: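 MRC-5 cells grown in DMEM with 10% fetal bovine serum and 100 U/mL penicillin–streptomycin, seeded at 5×10³–2×10⁴ cells/well, then held 24 h at 37°C in 5% CO2. Serial dilutions of test compound added in an equal volume of medium, with doxorubicin (positive) and DMSO (negative) controls, for 48 h. MTT applied for 2–4 h; formazan dissolved in DMSO with sonication; read at 550 nm against a 650 nm reference. IC50 is the concentration giving 50% growth inhibition versus the DMSO control.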

[2] = target: T1, CYP19 (a recombinant human aromatase) (Homo sapiens, UniProt P11511); test: Aromatase inhibition assay; assay type: biochemical; conditions: screened at 12.5 μM
T1 sequence (P11511 1-503): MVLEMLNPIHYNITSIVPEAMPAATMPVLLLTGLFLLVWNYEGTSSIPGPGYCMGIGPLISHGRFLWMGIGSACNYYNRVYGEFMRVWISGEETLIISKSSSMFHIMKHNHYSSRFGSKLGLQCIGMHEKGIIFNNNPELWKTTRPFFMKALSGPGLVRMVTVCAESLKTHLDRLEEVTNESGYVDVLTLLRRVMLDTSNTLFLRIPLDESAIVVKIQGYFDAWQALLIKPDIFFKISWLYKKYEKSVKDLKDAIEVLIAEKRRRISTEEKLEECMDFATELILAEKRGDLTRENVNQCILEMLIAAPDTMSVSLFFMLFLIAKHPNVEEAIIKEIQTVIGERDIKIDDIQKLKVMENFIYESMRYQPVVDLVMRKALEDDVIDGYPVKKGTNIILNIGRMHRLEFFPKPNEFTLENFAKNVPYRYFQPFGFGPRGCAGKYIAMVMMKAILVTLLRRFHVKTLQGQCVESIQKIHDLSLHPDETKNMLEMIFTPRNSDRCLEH

[3] = tested on: human breast cancer MCF-7 cell line; conditions: cited from earlier work

| Aromatase inhibitory activity (IC50 column, activity class) [2] | SMILES | IC50 at 48 h [1] | Cytotoxic activity against MCF-7 [3] |
| --- | --- | --- | --- |
|  | COc1cccc2c1C(=O)c1c(O)c3c(c(O)c1C2=O)C[C@@](O)(C(=O)CO)C[C@@H]3O[C@H]1C[C@H](N)[C@H](O)[C@H](C)O1 [Doxorubicin] | > 50 µg/mL |  |
| Inactive ^b | O=c1[nH]cc([N+](=O)[O-])c(=O)[nH]1 [Compound 2, 5-nitrouracil] | > 50 µg/mL |  |
| Inactive ^b | O=c1[nH]cc(I)c(=O)[nH]1 [Compound 3, 5-iodouracil] | > 50 µg/mL |  |

| SMILES | Aromatase inhibitory activity (IC50 column, activity class) [2] | IC50 at 48 h [1] | Cytotoxic activity against MCF-7 [3] |
| --- | --- | --- | --- |
| Oc1cccc2cccnc12 [Compound 1, 8-hydroxyquinoline] | Inactive ^b | 6.27 ± 0.58 µM | substantial cytotoxic activity |
